From ChEMBL document CHEMBL5136958, “The development of HEC-866 and its analogues for the treatment of idiopathic pulmonary fibrosis” (RSC Med Chem, 2021)
Activity calls are given as the source filed them. The rule behind the calls is not given here.

Assays:
HFL1 [1] = test: Antiproliferative activity against human HFL1 cells assessed as reduction in cell proliferation measured after 24 hrs by CCK-8 assay; format: functional, cell-based; conditions: HFL1, 24 h
How it was run: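 Human fetal lung fibroblasts (HFL-1); growth inhibition quantified with CCK-8; IC50 averaged from 3 experiments, each in duplicate.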

[2] = AUClast in Sprague-Dawley rat model of bleomycin-induced pulmonary fibrosis at 2 mg/kg, iv by LC-MS/MS analysis; format: ADME, organism-based; design: time 0 - last, dose 2 mg/kg, route iv; conditions: in vivo
How it was run: (§1)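 Male Sprague-Dawley rats with induced pulmonary fibrosis; single i.v. (2.0 mg kg⁻¹) or p.o. (5.0 mg kg⁻¹) administration. Plasma samples stored at −70 °C; the supernatant was analysed by LC-MS/MS for PK parameters.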

[3] = Clearance in Sprague-Dawley rat model of bleomycin-induced pulmonary fibrosis at 2 mg/kg, iv by LC-MS/MS analysis; format: ADME, organism-based; conditions: in vivo; how it was run: as §1
[4] = AUClast in Sprague-Dawley rat model of bleomycin-induced pulmonary fibrosis at 5 mg/kg, po by LC-MS/MS analysis; format: ADME, organism-based; design: time 0 - last, dose 5 mg/kg, route po; conditions: in vivo; how it was run: as §1
[5] = AUC(infinity) in Sprague-Dawley rat model of bleomycin-induced pulmonary fibrosis at 5 mg/kg, po by LC-MS/MS analysis; format: ADME, organism-based; design: time infinity, dose 5 mg/kg, route po; conditions: in vivo; how it was run: as §1
HFL1 [6] = test: Antifibrotic activity in TGF-beta1-induced HFL1 cell injury assessed as alpha-SMA expression at 5 uM measured after 48 hrs by Western blot analysis (reference value: 100%); format: functional, Homo sapiens
How it was run: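 HFL-1 cells stimulated with TGF-β1; α-SMA protein detected by Western blot with anti-α-SMA antibody, normalised to tubulin; mean of n = 3.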

HFL1 [7] = test: Antifibrotic activity in TGF-beta1-induced HFL1 cell injury assessed as down regulation of collagen 1 mRNA expression at 0.625 to 10 uM measured after 24 hrs by RT-PCR analysis; format: functional, cell-based; conditions: Homo sapiens, dose 0.625-10 µM
How it was run: (§2)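 TGF-β1-induced HFL-1 cells treated 24 h (test range 0.625–10 μM; comparator 3 mM); collagen 1 and collagen 3 mRNA measured by RT-PCR; mean of n = 3.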

HFL1 [8] = test: Antifibrotic activity in TGF-beta1-induced HFL1 cell injury assessed as down regulation of collagen 3 mRNA expression at 0.625 to 10 uM measured after 24 hrs by RT-PCR analysis; format: functional, cell-based; conditions: Homo sapiens, dose 0.625-10 µM; how it was run: as §2
[9] = Clearance in dog at 1 mg/kg, iv by LC-MS/MS analysis; format: ADME, organism-based, Canis lupus familiaris; conditions: in vivo
[10] = Tmax in Sprague-Dawley rat model of bleomycin-induced pulmonary fibrosis at 5 mg/kg, po by LC-MS/MS analysis; format: ADME, organism-based; conditions: in vivo
How it was run: (§3)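 Male Sprague-Dawley rats with induced pulmonary fibrosis were dosed 2.0 mg kg⁻¹ i.v. or 5.0 mg kg⁻¹ p.o. Plasma was stored at -70 °C, and the supernatant was analysed by LC-MS/MS.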

[11] = Cmax in Sprague-Dawley rat model of bleomycin-induced pulmonary fibrosis at 5 mg/kg, po by LC-MS/MS analysis; format: ADME, organism-based; design: dose 5 mg/kg, route po; conditions: in vivo; how it was run: as §1
[12] = Oral bioavailability in Sprague-Dawley rat model of bleomycin-induced pulmonary fibrosis at 5 mg/kg by LC-MS/MS analysis; format: ADME, organism-based; conditions: in vivo; how it was run: as §3
[13] = Volume of distribution at steady state in Sprague-Dawley rat model of bleomycin-induced pulmonary fibrosis at 2 mg/kg, iv by LC-MS/MS analysis; format: ADME, organism-based; conditions: in vivo, read-out: Vdss; how it was run: as §3
[14] = Volume of distribution at steady state in dog at 1 mg/kg, iv by LC-MS/MS analysis; format: ADME, organism-based, Canis lupus familiaris; conditions: in vivo, read-out: Vdss
[15] = Half life in dog at 1 mg/kg, iv by LC-MS/MS analysis; format: ADME, organism-based, Canis lupus familiaris; conditions: in vivo
[16] = Cmax in dog at 5 mg/kg, po by LC-MS/MS analysis; format: ADME, organism-based, Canis lupus familiaris; design: dose 5 mg/kg, route po; conditions: in vivo
[17] = AUClast in dog at 5 mg/kg, po by LC-MS/MS analysis; format: ADME, organism-based, Canis lupus familiaris; design: time 0 - last, dose 5 mg/kg, route po; conditions: in vivo
[18] = Clearance in cynomolgus monkey at 1 mg/kg, iv by LC-MS/MS analysis; format: ADME, organism-based, Macaca fascicularis; conditions: in vivo
[19] = Volume of distribution at steady state in cynomolgus monkey at 1 mg/kg, iv by LC-MS/MS analysis; format: ADME, organism-based, Macaca fascicularis; conditions: in vivo, read-out: Vdss
[20] = Half life in cynomolgus monkey at 1 mg/kg, iv by LC-MS/MS analysis; format: ADME, organism-based, Macaca fascicularis; conditions: in vivo
[21] = Cmax in cynomolgus monkey at 5 mg/kg, po by LC-MS/MS analysis; format: ADME, organism-based, Macaca fascicularis; design: dose 5 mg/kg, route po; conditions: in vivo
Rattus norvegicus [22] = test: Antifibrotic activity against bleomycin-induced pulmonary fibrosis in Sprague-Dawley rat assessed as reduction in lung hydroxyproline content at 6 mg/kg, po administered daily for 1 to 14 days starting from post bleomycin stimulation; format: functional, organism-based; conditions: time 1-14 day
Rattus norvegicus [23] = test: Antifibrotic activity against bleomycin-induced pulmonary fibrosis in po dosed Sprague-Dawley rat assessed as reduction in histopathological changes administered daily for 1 to 14 days starting from post bleomycin stimulation by H and E staining based assay; format: functional, organism-based; conditions: dose 2-6 mg/kg, time 1-14 day, DDE = dose-dependent effect
How it was run: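 Bleomycin-induced lung fibrosis in SD rats; oral dosing daily from day 1 for 14 days; saline for sham and bleomycin groups; comparator 100 mg kg⁻¹ d, test doses 2 and 6 mg kg⁻¹ d; lung pathology assessed by HE histology.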

[24] = Half life in human liver microsomes by LC-MS/MS analysis; format: ADME, Microsome
How it was run: (§4)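 Liver microsomes (human, monkey, dog, rat, mouse) incubated with test compound at 37 °C with NADPH cofactor; samples at 0, 5, 15, 30, 60 min for half-life and in vitro CLint.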

[25] = Half life in monkey liver microsomes by LC-MS/MS analysis; format: ADME, Macaca mulatta, Microsome; conditions: rhesus monkey; how it was run: as §4
[26] = Half life in dog liver microsomes by LC-MS/MS analysis; format: ADME, Canis lupus familiaris, Microsome; how it was run: as §4
[27] = Half life in rat liver microsomes by LC-MS/MS analysis; format: ADME, Microsome; how it was run: as §4
[28] = Half life in mouse liver microsomes by LC-MS/MS analysis; format: ADME, Microsome; how it was run: as §4
[29] = Intrinsic clearance in human liver microsomes by LC-MS/MS analysis; format: ADME, Microsome; conditions: read-out: CLH; how it was run: as §4
[30] = Intrinsic clearance in monkey liver microsomes by LC-MS/MS analysis; format: ADME, Macaca mulatta, Microsome; conditions: rhesus monkey, read-out: CLH
How it was run: (§5)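 Liver microsomes were incubated with the compound at 37 °C with NADPH as cofactor and sampled at 0, 5, 15, 30 and 60 min. Half-life (min) and in vitro CLint (mL min⁻¹ kg) were derived from these samples.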

[31] = Intrinsic clearance in dog liver microsomes by LC-MS/MS analysis; format: ADME, Canis lupus familiaris, Microsome; conditions: read-out: CLH; how it was run: as §4
[32] = Intrinsic clearance in rat liver microsomes by LC-MS/MS analysis; format: ADME, Microsome; conditions: read-out: CLH; how it was run: as §5
Cytochrome P450 2C9 = Cytochrome P450 2C9 (Homo sapiens, UniProt P11712); test: Inhibition of CYP2C9 in human liver microsomes by LC-MS/MS analysis; format: ADME, Microsome
Chain of Cytochrome P450 2C9 (P11712 whole entry): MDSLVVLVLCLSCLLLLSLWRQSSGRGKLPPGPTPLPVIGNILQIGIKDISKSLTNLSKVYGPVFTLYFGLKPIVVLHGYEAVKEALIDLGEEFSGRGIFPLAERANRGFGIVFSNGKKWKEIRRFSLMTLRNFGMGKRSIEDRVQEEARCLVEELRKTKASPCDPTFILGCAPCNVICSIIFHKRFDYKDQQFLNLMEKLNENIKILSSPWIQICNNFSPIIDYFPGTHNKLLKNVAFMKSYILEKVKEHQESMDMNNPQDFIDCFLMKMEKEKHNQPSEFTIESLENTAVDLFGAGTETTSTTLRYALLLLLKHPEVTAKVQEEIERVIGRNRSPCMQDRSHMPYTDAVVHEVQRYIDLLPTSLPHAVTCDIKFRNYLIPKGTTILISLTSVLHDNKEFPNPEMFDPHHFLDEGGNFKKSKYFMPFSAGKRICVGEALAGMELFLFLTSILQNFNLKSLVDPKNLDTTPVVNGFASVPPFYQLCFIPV
How it was run: (§6)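 Human microsomes incubated with CYP-specific substrates (1A2, 2C9, 2C19, 2D6, 3A4) and test compound at 0.0–10 μM; IC50 determined.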

Cytochrome P450 3A4 = Cytochrome P450 3A4 (Homo sapiens, UniProt P08684); test: Inhibition of CYP3A4 in human liver microsomes by LC-MS/MS analysis; format: ADME, Microsome; how it was run: as §6
Chain of Cytochrome P450 3A4 (P08684 whole entry): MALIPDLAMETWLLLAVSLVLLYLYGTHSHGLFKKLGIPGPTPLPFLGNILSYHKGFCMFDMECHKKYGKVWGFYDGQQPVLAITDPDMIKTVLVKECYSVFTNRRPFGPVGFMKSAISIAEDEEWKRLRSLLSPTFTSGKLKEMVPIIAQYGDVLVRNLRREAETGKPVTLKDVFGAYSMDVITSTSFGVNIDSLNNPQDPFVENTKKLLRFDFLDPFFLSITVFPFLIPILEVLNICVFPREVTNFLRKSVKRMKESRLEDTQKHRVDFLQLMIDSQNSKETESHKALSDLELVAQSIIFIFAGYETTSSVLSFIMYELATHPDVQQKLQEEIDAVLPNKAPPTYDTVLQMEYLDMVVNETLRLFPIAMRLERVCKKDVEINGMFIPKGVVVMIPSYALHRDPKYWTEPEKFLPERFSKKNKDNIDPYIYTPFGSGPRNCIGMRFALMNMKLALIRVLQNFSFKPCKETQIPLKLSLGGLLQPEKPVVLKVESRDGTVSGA

[33] = Mutagenecity in Salmonella typhimurium TA98 at 7.8 to 1000 ug measured after 2 to 3 days by mini-Ames test; format: toxicity, Salmonella enterica subsp. enterica serovar Typhimurium; conditions: dose lower 7.8 µg, time lower 2 day, dose upper 1000 µg, time upper 3 day
How it was run: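 Bacterial reverse mutation assay scoring reverse gene mutations at the histidine locus in Salmonella typhimurium strains TA98 and TA100.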

[34] = Toxicity in po dosed Sprague-Dawley rat administered once daily for 28 days; format: organism-based; conditions: in vivo, time 28 day

Cc1cc(=O)n(-c2ccc(N3CCC(Cc4ccc(Cl)c(F)c4)CC3)c(Cl)c2)c(C)n1 gave an IC50 (HFL1 [1]) of 60 µM, an AUC(0-t) [2] of 4280 ng·h/mL and a clearance [3] of 4.33 mL/min/kg. It also gave an AUC(0-t) [4] of 11200 ng·h/mL, an AUC(0-inf) [5] of 17100 ng·h/mL and an Activity (HFL1 [6]) of 72.56%. For the same molecule, the Activity (HFL1 [7]) was “Active”, the Activity (HFL1 [8]) was “Active” and the clearance [9] was 1.67 mL/min/kg. For the same molecule, the Tmax [10] was 1.7 h, the Cmax [11] was 1120 ng/mL and the bioavailability [12] was 105%. The Vd [13] was 8.2 L/kg, the Vd [14] was 1.8 L/kg and the half-life [15] was 11 h. For the same molecule, the Cmax [16] was 628 ng/mL, the AUC(0-t) [17] was 5910 ng·h/mL and the clearance [18] was 3.33 mL/min/kg. It also gave a Vd [19] of 3.9 L/kg, a half-life [20] of 16 h and a Cmax [21] of 1060 ng/mL. For the same molecule, the Activity (Rattus norvegicus [22]) was “Active”, the Activity (Rattus norvegicus [23]) was “Dde” and the half-life [24] was 1.73 h. For the same molecule, the half-life [25] was 0.695 h, the half-life [26] was 4.93 h and the half-life [27] was 1.71 h. The half-life [28] was 1.18 h, the CLint scaled [29] was 16.7 mL/min/kg and the CLint scaled [30] was 48.6 mL/min/kg. For the same molecule, the CLint scaled [31] was 11.7 mL/min/kg, the CLint scaled [32] was 24.2 mL/min/kg and the IC50 (Cytochrome P450 2C9) was over 10 µM. For the same molecule, the IC50 (Cytochrome P450 3A4) was over 10 µM, the Activity [33] was “Non-Toxic” and the MTD at 672 h [34] was over 500 mg/kg.
